Laboratory results reported in ChEMBL document CHEMBL1667839, “Discovery of new anti-depressants from structurally novel 5-HT3 receptor antagonists: design, synthesis and pharmacological evaluation of 3-ethoxyquinoxalin-2-carboxamides” (Bioorg Med Chem Lett, 2011).

Columns and labels:
[1] = target: T1, 5-hydroxytryptamine receptor 3A (Cavia porcellus, UniProt O70212); assay: Antagonist activity at 5-HT3 receptor in guinea pig ileum muscle; format: functional, tissue-based; conditions: read-out: pA2 (converted)
T1 sequence (O70212 whole entry): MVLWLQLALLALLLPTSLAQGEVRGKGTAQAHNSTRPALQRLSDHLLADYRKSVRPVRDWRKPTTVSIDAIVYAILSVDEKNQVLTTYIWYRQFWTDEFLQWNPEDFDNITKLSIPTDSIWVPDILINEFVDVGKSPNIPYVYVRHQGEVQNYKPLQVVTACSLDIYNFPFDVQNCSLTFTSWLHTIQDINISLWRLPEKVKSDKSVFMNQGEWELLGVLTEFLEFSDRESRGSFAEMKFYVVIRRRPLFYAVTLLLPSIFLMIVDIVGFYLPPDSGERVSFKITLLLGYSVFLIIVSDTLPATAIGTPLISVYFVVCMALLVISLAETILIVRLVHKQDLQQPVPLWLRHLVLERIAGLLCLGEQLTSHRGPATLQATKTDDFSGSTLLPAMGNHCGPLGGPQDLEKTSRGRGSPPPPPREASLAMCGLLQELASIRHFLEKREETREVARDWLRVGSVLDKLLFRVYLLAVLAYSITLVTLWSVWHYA
Outline: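 Longitudinal muscle myenteric plexus preparation from ileum of male Dunkin Hartley guinea pigs (350-400 g); antagonism measured against the 5-HT3 agonist 2-methyl-5-HT and expressed as pA2 by literature methods; mean of two separate experiments.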

Mus musculus [2] = assay: Antidepressant activity in mouse assessed as immobility time at 1 mg/kg, ip by forced swimming test; format: functional; conditions: route intraperitoneal
Mus musculus [3] = assay: Antipsychotic activity in Swiss Albino mouse assessed as spontaneous locomotor score at 1 mg/kg, ip measured for 10 mins by actophotometer; format: functional; conditions: route intraperitoneal
Outline: (§1)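 Swiss Albino mice (23 ± 2 g) given compound intraperitoneally in 10% PEG-400 in water; spontaneous locomotor activity counted in an actophotometer over 10 min as locomotor score; n = 8 per group, mean; one-way ANOVA with Dunnett's test versus vehicle-treated group.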

Mus musculus [4] = assay: Antidepressant activity in Swiss Albino mouse assessed as immobility time at 2 mg/kg, ip by forced swimming test; format: functional; conditions: route intraperitoneal
Mus musculus [5] = assay: Antipsychotic activity in Swiss Albino mouse assessed as spontaneous locomotor score at 0.5 mg/kg, ip measured for 10 mins by actophotometer; format: functional; conditions: route intraperitoneal; outline: as §1
Mus musculus [6] = assay: Antidepressant activity in Swiss Albino mouse assessed as immobility time at 0.5 mg/kg, ip by forced swimming test (reference value: 165.6 +/- 03.2 sec); format: functional; conditions: route intraperitoneal
Mus musculus [7] = assay: Antipsychotic activity in Swiss Albino mouse assessed as spontaneous locomotor score at 2 mg/kg, ip measured for 10 mins by actophotometer; format: functional; conditions: route intraperitoneal; outline: as §1

Row | Kb [1] [nM] | Structure (SMILES) | Time (Mus musculus [2]) [s] | Activity (Mus musculus [3]) [score] | Time (Mus musculus [4]) [s] | Activity (Mus musculus [5]) [score] | Time (Mus musculus [6]) [s] | Activity (Mus musculus [7]) [score]
1 | 10000 | CCOc1nc2ccccc2nc1C(=O)N1CCN(c2ccccc2)CC1 | 134 | 382 | – | – | – | –
2 | 100 | CCOc1nc2ccccc2nc1C(=O)N1CCN(c2ccccc2OC)CC1 | 113.3 | 360 | 122 | 351 | 115.3 | 366
3 | 158 | CCOc1nc2ccccc2nc1C(=O)N1CCN(c2ccc(OC)cc2)CC1 | 114.6 | 356 | 121.6 | 352 | 159 | 361
4 | 1000 | CCOc1nc2ccccc2nc1C(=O)N1CCN(c2ccc(Cl)cc2)CC1 | 146.6 | 364 | – | – | – | –
5 | 251 | CCOc1nc2ccccc2nc1C(=O)N1CCN(c2cccc(Cl)c2)CC1 | 110.6 | 352 | 76.6 | 361 | 83.6 | 358
6 | 7940 | CCOc1nc2ccccc2nc1C(=O)N1CCN(c2cccc(C(F)(F)F)c2)CC1 | 148 | 356 | – | – | – | –
7 | 25100 | CCOc1nc2ccccc2nc1C(=O)N1CCN(Cc2ccccc2)CC1 | 160 | 366 | – | – | – | –

Second part, the compound before the results:

Row | Structure (SMILES) | Kb [1] [nM] | Time (Mus musculus [2]) [s] | Activity (Mus musculus [3]) [score] | Time (Mus musculus [4]) [s] | Activity (Mus musculus [5]) [score] | Time (Mus musculus [6]) [s] | Activity (Mus musculus [7]) [score]
8 | CCOc1nc2ccccc2nc1C(=O)Nc1cccnc1 | 15800 | 144 | 365 | – | – | – | –
9 | CCOc1nc2ccccc2nc1C(=O)N1CCN(C)CC1 | 20 | 94 | 350 | 130 | 353 | 125 | 356
10 | CCOc1nc2ccccc2nc1C(=O)N1CCN(CC)CC1 | 31.6 | 98 | 360 | 128 | 349 | 159.3 | 352
11 | C=CCN1CCN(C(=O)c2nc3ccccc3nc2OCC)CC1 | 158 | 127 | 360 | 118 | 345 | 152 | 352
12 | CCOc1nc2ccccc2nc1C(=O)NCCN(C)C | 126 | 117.7 | 349 | 96 | 345 | 133.6 | 343
13 | CCOc1nc2ccccc2nc1C(=O)NCCN(CC)CC | 20000 | 162 | 362 | – | – | – | –
14 | CCOc1nc2ccccc2nc1C(=O)NCCc1c[nH]c2ccccc12 | 63.1 | 104 | 350 | 79.3 | 366 | 150.3 | 355
15 | CCOc1nc2ccccc2nc1C(=O)Nc1ccc(N(CC)CC)cc1 | 10000 | 145 | 374 | – | – | – | –
16 | Cc1nccn1CC1CCc2c(c3ccccc3n2C)C1=O (stereo not drawn) [ONDANSETRON] | – | 100.4 | 388 | 95.1 | 368 | 130.2 | 400
